The results in this text go back to ChEMBL document CHEMBL4837207, “Discovery of pyrrolo[2,3-d]pyrimidine derivatives as potent Axl inhibitors: Design, synthesis and biological evaluation” (Eur J Med Chem, 2021).

The IC50 is the point on the concentration scale where inhibition reaches its midpoint. The term half-life denotes the time needed for the level to fall by half in the phase considered. High values mean slow loss, low ones fast loss. Usually Tmax stands for the time at which the peak concentration occurs. The term TGI denotes the reduction of tumour growth relative to the control group. For orientation: Cmax means the highest concentration seen after dosing.

Data set [1] deals with T1, Hepatocyte growth factor receptor (Homo sapiens, UniProt P08581). Briefly: Inhibition of c-MET (unknown origin) by ELISA. A general note: In an ELISA, binding on a coated surface is turned into a signal by an enzyme label.
T1 sequence (P08581 whole entry): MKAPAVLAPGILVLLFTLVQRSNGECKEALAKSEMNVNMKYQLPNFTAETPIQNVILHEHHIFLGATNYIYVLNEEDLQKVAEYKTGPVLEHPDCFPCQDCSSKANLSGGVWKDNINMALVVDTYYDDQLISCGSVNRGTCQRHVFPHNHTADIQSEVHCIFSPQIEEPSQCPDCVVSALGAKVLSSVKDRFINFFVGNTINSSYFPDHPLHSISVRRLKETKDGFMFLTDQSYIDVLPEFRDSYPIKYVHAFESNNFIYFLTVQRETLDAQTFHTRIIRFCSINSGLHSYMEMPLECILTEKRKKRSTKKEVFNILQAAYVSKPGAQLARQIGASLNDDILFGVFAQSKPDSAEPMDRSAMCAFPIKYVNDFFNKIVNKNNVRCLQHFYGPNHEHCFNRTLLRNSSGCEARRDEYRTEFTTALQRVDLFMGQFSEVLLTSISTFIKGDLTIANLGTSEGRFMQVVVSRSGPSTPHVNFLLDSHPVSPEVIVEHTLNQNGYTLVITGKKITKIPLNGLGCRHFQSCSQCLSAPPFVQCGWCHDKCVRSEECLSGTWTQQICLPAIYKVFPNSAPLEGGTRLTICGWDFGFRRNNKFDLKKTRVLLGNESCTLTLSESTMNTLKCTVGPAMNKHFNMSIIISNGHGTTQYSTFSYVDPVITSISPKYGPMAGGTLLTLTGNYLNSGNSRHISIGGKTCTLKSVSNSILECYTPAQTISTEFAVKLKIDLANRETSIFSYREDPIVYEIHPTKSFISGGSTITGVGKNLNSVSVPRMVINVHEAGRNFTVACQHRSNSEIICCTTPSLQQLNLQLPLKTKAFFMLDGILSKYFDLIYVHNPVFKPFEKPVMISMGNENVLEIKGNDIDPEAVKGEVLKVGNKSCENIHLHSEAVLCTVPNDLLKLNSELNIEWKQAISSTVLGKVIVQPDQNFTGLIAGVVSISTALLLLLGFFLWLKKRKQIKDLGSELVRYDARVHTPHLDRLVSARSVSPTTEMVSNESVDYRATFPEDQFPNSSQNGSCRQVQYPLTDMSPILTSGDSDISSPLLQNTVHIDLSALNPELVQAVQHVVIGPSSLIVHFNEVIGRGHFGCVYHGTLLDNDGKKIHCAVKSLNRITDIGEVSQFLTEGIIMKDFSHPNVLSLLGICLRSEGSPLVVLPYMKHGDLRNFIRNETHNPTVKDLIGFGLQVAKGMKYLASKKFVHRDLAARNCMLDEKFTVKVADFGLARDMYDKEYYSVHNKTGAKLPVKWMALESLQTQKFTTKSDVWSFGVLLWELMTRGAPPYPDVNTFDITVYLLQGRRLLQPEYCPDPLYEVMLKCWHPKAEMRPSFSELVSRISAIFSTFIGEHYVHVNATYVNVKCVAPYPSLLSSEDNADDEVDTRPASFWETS
Data set [2] addresses Vascular endothelial growth factor receptor 1 (Homo sapiens, UniProt P17948). Briefly: Inhibition of VEGFR1 (unknown origin) by ELISA.
Data set [3] addresses Proto-oncogene tyrosine-protein kinase Src (Homo sapiens, UniProt P12931). In words: Inhibition of SRC (unknown origin) by ELISA.
A short description of data set [4]: Half life in Sprague-Dawley rat at 3 mg/kg, po via gavage measured up to 24 hrs by LC-MS analysis. The data set is classed as ADME, organism-based. The note with it: in vivo. In short, it runs like this: (§1)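 Male Sprague-Dawley rats (n = 3) dosed once by oral gavage at 3 mg/kg as a solution in 5% DMSO/95% (0.5% CMC-Na). Blood sampled at 0.25, 0.5, 1, 2, 4, 6, 8 and 24 h, kept on wet ice, serum separated by centrifugation and stored at -20 °C. Serum levels measured by LC-MS/MS; parameters reported as means.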

Data set [5] can be described thus: Tmax in Sprague-Dawley rat at 3 mg/kg, po via gavage measured up to 24 hrs by LC-MS analysis. The note with it: in vivo. The class given is ADME, organism-based. The essentials: as §1
Data set [6] deals with T2, Receptor-type tyrosine-protein kinase FLT3 (Homo sapiens, UniProt P36888).
T2 sequence (P36888 whole entry): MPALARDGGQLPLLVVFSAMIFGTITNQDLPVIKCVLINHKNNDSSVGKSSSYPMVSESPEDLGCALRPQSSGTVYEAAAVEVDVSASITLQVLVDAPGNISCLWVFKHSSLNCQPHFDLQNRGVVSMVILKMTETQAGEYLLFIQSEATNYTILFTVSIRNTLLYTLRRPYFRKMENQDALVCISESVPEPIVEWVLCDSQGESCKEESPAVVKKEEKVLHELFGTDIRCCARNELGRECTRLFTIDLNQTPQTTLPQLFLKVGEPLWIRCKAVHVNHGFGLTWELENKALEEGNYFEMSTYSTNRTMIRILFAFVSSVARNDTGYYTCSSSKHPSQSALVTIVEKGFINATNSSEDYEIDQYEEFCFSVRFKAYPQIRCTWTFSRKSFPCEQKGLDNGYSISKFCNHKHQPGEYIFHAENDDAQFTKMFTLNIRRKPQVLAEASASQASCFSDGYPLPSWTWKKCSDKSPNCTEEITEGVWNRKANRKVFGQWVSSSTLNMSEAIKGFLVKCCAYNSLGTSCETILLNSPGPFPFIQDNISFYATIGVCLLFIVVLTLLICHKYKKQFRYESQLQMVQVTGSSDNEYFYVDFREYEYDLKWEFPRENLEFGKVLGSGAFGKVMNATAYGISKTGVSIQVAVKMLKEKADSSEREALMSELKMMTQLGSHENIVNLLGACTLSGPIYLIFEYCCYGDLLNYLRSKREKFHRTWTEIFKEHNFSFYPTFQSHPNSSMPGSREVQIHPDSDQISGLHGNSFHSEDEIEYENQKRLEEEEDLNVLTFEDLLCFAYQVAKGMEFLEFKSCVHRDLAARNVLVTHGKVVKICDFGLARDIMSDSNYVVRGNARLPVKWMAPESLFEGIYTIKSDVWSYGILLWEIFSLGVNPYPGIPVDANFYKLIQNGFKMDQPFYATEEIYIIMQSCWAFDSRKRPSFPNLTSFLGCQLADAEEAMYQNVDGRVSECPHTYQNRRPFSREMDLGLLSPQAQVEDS
Briefly: Inhibition of FLT-3 (unknown origin) by ELISA.

In the next data set the test system is BaF3. In words: Antitumor activity against mouse BaF3 cells stably expressing human TEL-AXL xenografted in nude mouse assessed as tumor growth inhibition at 50 to 100 mg/kg, po administered once daily for 14 consecutive days relative to control. The data set is classed as functional. As to conditions: dose 50-100 mg/kg; time 14 day. (In general: A xenograft is tissue or cells of one species grown in another, often human tumour cells in immunodeficient mice.)

Data set [7] in a line: Cmax in Sprague-Dawley rat at 3 mg/kg, po via gavage measured up to 24 hrs by LC-MS analysis. Set-up: route oral, dose 3 mg/kg, time <=24. The class given is ADME, organism-based. As to conditions: in vivo. The essentials:
as §1

The target of data set [8] is Epidermal growth factor receptor (Homo sapiens, UniProt P00533). In words: Inhibition of EGFR (unknown origin) by ELISA.
Sequence of Epidermal growth factor receptor (P00533 whole entry): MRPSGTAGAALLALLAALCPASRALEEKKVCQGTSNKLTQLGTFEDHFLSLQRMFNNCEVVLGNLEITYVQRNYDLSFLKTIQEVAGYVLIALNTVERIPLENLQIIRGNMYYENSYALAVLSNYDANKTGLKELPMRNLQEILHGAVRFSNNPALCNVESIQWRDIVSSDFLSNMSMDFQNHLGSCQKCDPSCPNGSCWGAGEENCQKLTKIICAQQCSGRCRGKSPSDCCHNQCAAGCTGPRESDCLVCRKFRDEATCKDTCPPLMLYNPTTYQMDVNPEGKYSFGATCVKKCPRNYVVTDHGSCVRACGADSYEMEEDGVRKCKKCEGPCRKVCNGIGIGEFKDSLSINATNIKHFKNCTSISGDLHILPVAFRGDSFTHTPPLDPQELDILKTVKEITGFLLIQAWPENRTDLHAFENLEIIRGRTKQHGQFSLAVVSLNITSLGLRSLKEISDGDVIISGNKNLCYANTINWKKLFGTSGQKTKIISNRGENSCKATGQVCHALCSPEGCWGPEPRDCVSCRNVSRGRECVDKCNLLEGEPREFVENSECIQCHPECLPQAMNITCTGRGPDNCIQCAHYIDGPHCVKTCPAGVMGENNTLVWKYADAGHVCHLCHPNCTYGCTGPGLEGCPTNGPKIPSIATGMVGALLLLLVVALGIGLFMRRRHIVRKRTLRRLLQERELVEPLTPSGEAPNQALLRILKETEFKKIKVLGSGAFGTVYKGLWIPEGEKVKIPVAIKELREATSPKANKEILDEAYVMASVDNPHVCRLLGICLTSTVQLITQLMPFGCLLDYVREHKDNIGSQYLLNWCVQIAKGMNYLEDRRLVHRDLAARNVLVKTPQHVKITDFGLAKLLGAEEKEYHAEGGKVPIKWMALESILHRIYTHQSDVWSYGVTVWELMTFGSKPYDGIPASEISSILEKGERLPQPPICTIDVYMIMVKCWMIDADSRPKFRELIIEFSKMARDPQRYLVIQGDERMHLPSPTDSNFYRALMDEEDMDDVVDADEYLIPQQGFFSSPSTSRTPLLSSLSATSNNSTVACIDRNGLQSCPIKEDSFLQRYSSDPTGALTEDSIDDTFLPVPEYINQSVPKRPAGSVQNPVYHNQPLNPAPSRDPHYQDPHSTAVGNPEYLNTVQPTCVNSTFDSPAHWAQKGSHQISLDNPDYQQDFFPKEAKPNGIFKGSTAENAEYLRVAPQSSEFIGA
Data set [9] concerns the target Mast/stem cell growth factor receptor Kit (Homo sapiens, UniProt P10721). In words: Inhibition of Kit(unknown origin) by ELISA.
The target in data set [10] is T3, Tyrosine-protein kinase receptor UFO (Mus musculus) (UniProt Q00993).
T3 sequence (whole entry): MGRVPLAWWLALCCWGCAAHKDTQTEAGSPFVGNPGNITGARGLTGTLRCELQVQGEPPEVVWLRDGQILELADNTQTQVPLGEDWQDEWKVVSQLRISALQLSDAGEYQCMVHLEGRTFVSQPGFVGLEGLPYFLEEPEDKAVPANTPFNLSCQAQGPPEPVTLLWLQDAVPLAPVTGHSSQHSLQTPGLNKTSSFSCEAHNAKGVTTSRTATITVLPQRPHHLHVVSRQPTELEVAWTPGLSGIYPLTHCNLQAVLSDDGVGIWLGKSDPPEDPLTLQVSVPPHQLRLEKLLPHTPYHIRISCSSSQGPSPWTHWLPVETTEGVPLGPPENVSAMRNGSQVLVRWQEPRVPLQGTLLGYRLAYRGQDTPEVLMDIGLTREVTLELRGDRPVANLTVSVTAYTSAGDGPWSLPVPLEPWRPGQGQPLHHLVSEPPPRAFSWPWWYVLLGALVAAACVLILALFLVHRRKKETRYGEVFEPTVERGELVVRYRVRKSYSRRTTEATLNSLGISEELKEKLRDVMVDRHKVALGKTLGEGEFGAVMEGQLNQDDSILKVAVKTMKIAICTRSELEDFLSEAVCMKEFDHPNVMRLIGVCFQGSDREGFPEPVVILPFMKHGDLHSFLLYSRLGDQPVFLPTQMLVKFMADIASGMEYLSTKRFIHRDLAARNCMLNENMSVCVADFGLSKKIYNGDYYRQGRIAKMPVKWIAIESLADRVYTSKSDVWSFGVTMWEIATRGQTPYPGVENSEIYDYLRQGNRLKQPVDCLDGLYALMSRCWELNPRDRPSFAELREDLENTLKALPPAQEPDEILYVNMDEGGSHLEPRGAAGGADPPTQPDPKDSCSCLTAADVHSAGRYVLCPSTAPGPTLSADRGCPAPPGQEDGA
Briefly: Inhibition of AXL in mouse BaF3 cells assessed as reduction in AKT phosphorylation at S473 residue by Western blot analysis. The data set is classed as cell-based. The note with it: dose 0.1-10 nM. In short, it runs like this: (§2)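 Cells in exponential growth (BaF3 engineered to stably express constitutively active human wild-type TEL-Axl; MKN-45) exposed to the indicated concentrations for 2 h, then lysed in 1× SDS sample buffer. Phosphorylated proteins detected by Western blot.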
Background: Immunoblotting shows a protein as a band on a membrane.

The target of data set [11] is Receptor tyrosine-protein kinase erbB-2 (Homo sapiens, UniProt P04626). Briefly: Inhibition of ERBB2 (unknown origin) by ELISA.
A further data set concerns the target Ephrin type-A receptor 2 (Homo sapiens, UniProt P29317). In words: Inhibition of EPHA2 (unknown origin) by ELISA.
For data set [12], the target named is Insulin-like growth factor 1 receptor (Homo sapiens, UniProt P08069). Briefly: Inhibition of IGF1R (unknown origin) by ELISA.
Data set [13] addresses T1, Hepatocyte growth factor receptor. In words: Inhibition of c-met phosphorylation at Y1234/Y1235 residues in human MKN-45 cells by Western blot analysis. The data set is classed as cell-based. As to conditions: dose 2.5-20 nM. The essentials:
as §2

Sequence of Ephrin type-A receptor 2 (P29317 whole entry): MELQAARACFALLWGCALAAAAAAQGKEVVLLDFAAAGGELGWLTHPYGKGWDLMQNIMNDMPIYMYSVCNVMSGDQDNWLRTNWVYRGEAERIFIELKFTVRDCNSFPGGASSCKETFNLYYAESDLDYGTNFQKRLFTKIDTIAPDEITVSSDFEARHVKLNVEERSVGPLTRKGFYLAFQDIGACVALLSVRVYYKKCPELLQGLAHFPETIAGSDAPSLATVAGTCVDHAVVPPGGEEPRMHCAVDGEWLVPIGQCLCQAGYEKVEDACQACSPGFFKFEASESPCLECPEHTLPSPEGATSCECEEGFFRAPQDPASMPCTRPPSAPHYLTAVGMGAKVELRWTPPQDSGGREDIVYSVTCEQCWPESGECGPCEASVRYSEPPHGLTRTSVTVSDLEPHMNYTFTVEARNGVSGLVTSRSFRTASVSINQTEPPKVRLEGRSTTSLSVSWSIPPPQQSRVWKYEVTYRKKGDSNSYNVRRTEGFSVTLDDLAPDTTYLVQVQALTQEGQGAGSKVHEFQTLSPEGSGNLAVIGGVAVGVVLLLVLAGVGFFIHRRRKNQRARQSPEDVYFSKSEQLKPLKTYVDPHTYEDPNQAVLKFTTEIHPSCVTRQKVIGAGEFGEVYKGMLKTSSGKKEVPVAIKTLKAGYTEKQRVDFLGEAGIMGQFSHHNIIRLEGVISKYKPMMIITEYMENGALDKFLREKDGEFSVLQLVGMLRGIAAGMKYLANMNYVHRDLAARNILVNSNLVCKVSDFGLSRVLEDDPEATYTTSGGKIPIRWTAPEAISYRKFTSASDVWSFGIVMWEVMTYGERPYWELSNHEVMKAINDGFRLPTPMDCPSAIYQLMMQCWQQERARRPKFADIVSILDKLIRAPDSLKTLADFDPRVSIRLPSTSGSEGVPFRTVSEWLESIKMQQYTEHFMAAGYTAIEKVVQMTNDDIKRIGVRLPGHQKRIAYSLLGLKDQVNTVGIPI
Sequence of Proto-oncogene tyrosine-protein kinase Src (P12931 2-536 limits assumed): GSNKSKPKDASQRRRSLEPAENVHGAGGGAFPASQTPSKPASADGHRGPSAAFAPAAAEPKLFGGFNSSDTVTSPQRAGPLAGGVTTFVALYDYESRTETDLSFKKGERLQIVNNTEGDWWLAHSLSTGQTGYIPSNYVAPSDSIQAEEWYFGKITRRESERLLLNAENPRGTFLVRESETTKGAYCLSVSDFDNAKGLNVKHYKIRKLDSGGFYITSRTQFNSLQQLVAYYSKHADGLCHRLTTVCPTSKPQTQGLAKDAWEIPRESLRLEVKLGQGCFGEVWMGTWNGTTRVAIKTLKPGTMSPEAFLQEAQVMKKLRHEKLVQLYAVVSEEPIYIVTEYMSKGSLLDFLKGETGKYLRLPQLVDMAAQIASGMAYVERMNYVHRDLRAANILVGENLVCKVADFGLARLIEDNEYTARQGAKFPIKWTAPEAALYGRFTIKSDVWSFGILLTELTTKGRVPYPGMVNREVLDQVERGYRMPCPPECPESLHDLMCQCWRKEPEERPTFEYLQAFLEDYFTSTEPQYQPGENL
Sequence of Mast/stem cell growth factor receptor Kit (P10721 whole entry): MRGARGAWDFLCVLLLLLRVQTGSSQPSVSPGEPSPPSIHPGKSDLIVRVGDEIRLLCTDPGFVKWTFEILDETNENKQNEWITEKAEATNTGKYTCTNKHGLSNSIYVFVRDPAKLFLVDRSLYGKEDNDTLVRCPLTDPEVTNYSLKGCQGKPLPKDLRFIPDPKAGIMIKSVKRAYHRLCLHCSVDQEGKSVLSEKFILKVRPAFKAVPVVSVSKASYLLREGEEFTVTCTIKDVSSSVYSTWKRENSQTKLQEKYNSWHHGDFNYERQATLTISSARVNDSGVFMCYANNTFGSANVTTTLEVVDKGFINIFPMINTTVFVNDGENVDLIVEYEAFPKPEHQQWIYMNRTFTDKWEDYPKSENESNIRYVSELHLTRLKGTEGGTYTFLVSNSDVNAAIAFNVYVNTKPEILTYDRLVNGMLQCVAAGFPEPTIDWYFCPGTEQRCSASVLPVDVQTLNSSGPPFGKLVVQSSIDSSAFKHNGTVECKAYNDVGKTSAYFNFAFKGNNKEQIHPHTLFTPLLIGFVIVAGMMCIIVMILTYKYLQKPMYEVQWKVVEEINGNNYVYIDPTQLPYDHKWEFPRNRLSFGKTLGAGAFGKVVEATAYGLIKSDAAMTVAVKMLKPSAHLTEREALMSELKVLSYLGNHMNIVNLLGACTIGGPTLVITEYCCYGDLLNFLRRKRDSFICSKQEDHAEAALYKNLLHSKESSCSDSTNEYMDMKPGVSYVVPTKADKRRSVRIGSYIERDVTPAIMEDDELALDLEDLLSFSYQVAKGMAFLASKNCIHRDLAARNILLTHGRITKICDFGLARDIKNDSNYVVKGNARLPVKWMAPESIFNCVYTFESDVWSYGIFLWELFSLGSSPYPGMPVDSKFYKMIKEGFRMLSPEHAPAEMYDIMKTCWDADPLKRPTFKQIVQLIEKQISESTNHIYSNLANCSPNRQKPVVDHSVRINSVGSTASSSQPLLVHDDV

Take `CC(C)n1cc(C(=O)Nc2cc(F)c(-c3c[nH]c4ncnc(N)c34)cc2F)c(=O)c(-c2ccc(F)cc2)c1`: the IC50 in [1] was 0.0045 µM; in data set [2] it was greater than 1 µM; in data set [3], greater than 1 µM; in [6], greater than 1 µM; in data set [8] it was greater than 1 µM; in data set [9], greater than 1 µM. Besides, the values for the IC50 (in data set [11]; against Ephrin type-A receptor 2; in data set [12]) were greater than 1 µM, greater than 0.5 µM and greater than 1 µM, respectively. In [4], the half-life is 2.74 h. Also, the Tmax in data set [5] came to 1.08 h. For the same compound, the tumour growth inhibition (TGI) in the data set on BaF3 was 67.4%. In data set [7], the highest level (Cmax) was 14.1 µg/mL. In addition, the inhibition result in [10] and in data set [13] was “Dose-Dependent Effect” each time.
